Data taken from ChEMBL document CHEMBL1145445, “Dual aromatase-steroid sulfatase inhibitors” (J Med Chem, 2007).

How the values were obtained:
[1] = target: T1, Aromatase (Homo sapiens, UniProt P11511); test: Inhibition of aromatase in JEG3 cell membrane; type: cell-based, JEG-3
T1 sequence (P11511 whole entry): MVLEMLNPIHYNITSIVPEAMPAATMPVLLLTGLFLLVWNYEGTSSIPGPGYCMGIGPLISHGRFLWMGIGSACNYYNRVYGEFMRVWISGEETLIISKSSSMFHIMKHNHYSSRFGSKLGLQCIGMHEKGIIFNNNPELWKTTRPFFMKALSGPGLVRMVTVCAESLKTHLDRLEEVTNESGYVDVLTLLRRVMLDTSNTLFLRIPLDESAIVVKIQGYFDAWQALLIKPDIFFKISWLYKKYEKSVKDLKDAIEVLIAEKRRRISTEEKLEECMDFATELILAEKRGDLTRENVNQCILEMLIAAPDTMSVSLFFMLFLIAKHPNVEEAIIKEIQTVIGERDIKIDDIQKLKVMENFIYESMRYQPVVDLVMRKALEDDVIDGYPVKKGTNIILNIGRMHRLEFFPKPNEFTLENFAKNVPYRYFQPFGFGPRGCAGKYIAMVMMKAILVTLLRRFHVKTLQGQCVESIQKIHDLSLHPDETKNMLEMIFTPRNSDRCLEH

[2] = target: T2, Steryl-sulfatase (Homo sapiens, UniProt P08842); test: Inhibition of steroid sulfatase in JEG3 cell membrane; type: cell-based, JEG-3
T2 sequence (P08842 whole entry): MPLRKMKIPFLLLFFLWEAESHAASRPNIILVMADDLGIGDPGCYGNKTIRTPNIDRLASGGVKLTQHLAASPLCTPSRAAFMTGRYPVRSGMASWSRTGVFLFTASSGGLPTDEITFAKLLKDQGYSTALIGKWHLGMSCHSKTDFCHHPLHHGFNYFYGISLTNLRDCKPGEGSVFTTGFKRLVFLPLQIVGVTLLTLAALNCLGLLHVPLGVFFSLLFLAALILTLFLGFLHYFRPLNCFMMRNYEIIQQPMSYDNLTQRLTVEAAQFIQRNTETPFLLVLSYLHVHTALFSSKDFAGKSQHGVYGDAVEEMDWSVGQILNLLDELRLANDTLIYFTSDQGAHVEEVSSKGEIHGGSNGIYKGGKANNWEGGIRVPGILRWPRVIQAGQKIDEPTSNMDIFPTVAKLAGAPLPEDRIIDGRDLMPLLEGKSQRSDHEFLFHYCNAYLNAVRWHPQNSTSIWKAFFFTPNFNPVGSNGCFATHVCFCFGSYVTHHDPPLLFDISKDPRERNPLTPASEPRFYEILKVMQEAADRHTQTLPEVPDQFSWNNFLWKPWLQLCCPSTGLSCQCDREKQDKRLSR

[3] = target: T1, Aromatase; test: Inhibition of aromatase in JEG3 cell membrane at 1 uM; type: cell-based; conditions: JEG-3, human; read-out: Activity
[4] = tested on: Rattus norvegicus; test: Inhibition of steroid sulfatase in Wistar rat assessed as liver STS activity at 10 mg/kg, po after 3 hrs
[5] = tested on: Rattus norvegicus; test: Inhibition of aromatase in Wistar rat assessed as reduction of PMSG-stimulated plasma estradiol level at 10 mg/kg, po after 3 hrs; type: functional
Outline: (§1)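 Female Wistar rats got a single sc injection of PMSG (200 IU). Three days later they received a single oral 10 mg/kg dose in THF/propylene glycol (10:90). Plasma estradiol was measured by radioimmunoassay at 3 or 24 h. Results are % inhibition of PMSG-stimulated estradiol, mean ± SE, n = 3, by Student's t test.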

[6] = tested on: Rattus norvegicus; test: Inhibition of aromatase in Wistar rat assessed as reduction of PMSG-stimulated plasma estradiol level at 10 mg/kg, po after 24 hrs; type: functional; outline: as §1
[7] = tested on: Rattus norvegicus; test: Inhibition of steroid sulfatase in Wistar rat assessed as liver STS activity at 10 mg/kg, po after 24 hrs
[8] = tested on: Rattus norvegicus; test: Inhibition of steroid sulfatase in Wistar rat liver at 10 mg/kg, po after 3 hrs; type: functional
Outline: (§2)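 Female Wistar rats were primed with a single sc injection of PMSG (200 IU). Three days later they were dosed once orally at 10 mg/kg in THF/propylene glycol (10:90). Liver was collected 3 or 24 h after dosing and STS activity assayed. Results are expressed against activity in untreated animals, mean ± SE, n = 3.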

[9] = tested on: Rattus norvegicus; test: Inhibition of steroid sulfatase in Wistar rat liver at 10 mg/kg, po; type: functional; outline: as §2

**Q.** With `N#Cc1ccc(N(Cc2ccc(O)c(I)c2)n2cnnc2)cc1` as the compound, how does the IC50 [1] read?
**A.** 0.33 nM

**Q.** `COc1ccc(CN(c2ccc(C#N)cc2)n2cnnc2)cc1OS(N)(=O)=O` was tested. Which IC50 [2] did it give?
**A.** > 10000 nM

**Q.** Which inhibition at 1 µM [3] does the source give for `N#Cc1ccc(N(Cc2ccc(OS(N)(=O)=O)cc2)n2cnnc2)cc1` here?
**A.** 63.4%

**Q.** `COc1cc(CN(c2ccc(C#N)cc2)n2cnnc2)ccc1OS(N)(=O)=O` was tested. Which IC50 [1] did it give?
**A.** 42 nM

**Q.** And the IC50 [2]?
**A.** 380 nM

**Q.** With `COc1cc(CN(c2ccc(C#N)cc2)n2cnnc2)cc(Cl)c1O` as the compound, how does the IC50 [1] read?
**A.** 0.51 nM

**Q.** For `N#Cc1ccc(N(Cc2ccc(Br)c(OS(N)(=O)=O)c2)n2cnnc2)cc1`, which IC50 [2] is on record?
**A.** > 10000 nM

**Q.** Which IC50 [1] does the source give for `N#Cc1ccc(N(Cc2ccc(Br)c(O)c2)n2cnnc2)cc1` here?
**A.** 0.5 nM

**Q.** With `N#Cc1ccc(C(c2ccc(C#N)cc2)n2cncn2)cc1` [LETROZOLE] as the compound, how does the inhibition in vivo at 10 mg/kg [4] read?
**A.** 3%

**Q.** What about the inhibition in vivo at 10 mg/kg [5] of the same compound?
**A.** 100%

**Q.** And the inhibition in vivo at 10 mg/kg [6]?
**A.** 100%

**Q.** What about the inhibition in vivo at 10 mg/kg [7] of the same compound?
**A.** 6%

**Q.** For `N#Cc1ccc(N(Cc2ccc(F)c(OS(N)(=O)=O)c2)n2cnnc2)cc1`, which inhibition in vivo at 10 mg/kg [8] is on record?
**A.** 100%

**Q.** And the inhibition in vivo at 10 mg/kg [4]?
**A.** 98%

**Q.** What about the inhibition in vivo at 10 mg/kg [5] of the same compound?
**A.** 82%

**Q.** What about the inhibition in vivo at 10 mg/kg [6] of the same compound?
**A.** 20%

**Q.** What about the inhibition in vivo at 10 mg/kg [7] of the same compound?
**A.** 33%

**Q.** `N#Cc1ccc(N(Cc2ccc(O)c(C#N)c2)n2cnnc2)cc1` was tested. Which IC50 [1] did it give?
**A.** 24 nM

**Q.** Which results are given for `N#Cc1ccc(N(Cc2ccc(OS(N)(=O)=O)c(I)c2)n2cnnc2)cc1`?
**A.** IC50 [1]: 1.5 nM; IC50 [2]: 190 nM

**Q.** Which IC50 [1] does the source give for `N#Cc1ccc(N(Cc2ccc(F)c(O)c2)n2cnnc2)cc1` here?
**A.** 0.6 nM

**Q.** With `COc1cc(CN(c2ccc(C#N)cc2)n2cnnc2)cc(Cl)c1OS(N)(=O)=O` as the compound, how does the IC50 [1] read?
**A.** 2.9 nM

**Q.** And the IC50 [2]?
**A.** 536 nM

**Q.** With `N#Cc1ccc(N(Cc2cccc(O)c2)n2cnnc2)cc1` as the compound, how does the IC50 [1] read?
**A.** 2.8 nM

**Q.** For `N#Cc1ccc(N(Cc2ccc(OS(N)(=O)=O)c(Br)c2)n2cnnc2)cc1`, which inhibition in vivo at 10 mg/kg [8] is on record?
**A.** 100%

**Q.** And the inhibition in vivo at 10 mg/kg [9]?
**A.** 100%

**Q.** What about the inhibition in vivo at 10 mg/kg [4] of the same compound?
**A.** 98%

**Q.** What about the inhibition in vivo at 10 mg/kg [5] of the same compound?
**A.** 100%

**Q.** What about the inhibition in vivo at 10 mg/kg [6] of the same compound?
**A.** 85%

**Q.** And the inhibition in vivo at 10 mg/kg [7]?
**A.** 72%

**Q.** For `N#Cc1ccc(N(Cc2ccc(Cl)c(O)c2)n2cnnc2)cc1`, which IC50 [1] is on record?
**A.** 0.18 nM

**Q.** How did the IC50 [1] turn out when `COc1ccc(CN(c2ccc(C#N)cc2)n2cnnc2)cc1O` was run?
**A.** 1.2 nM

**Q.** For `N#Cc1ccc(N(Cc2ccc(C(F)(F)F)c(O)c2)n2cnnc2)cc1`, which IC50 [1] is on record?
**A.** 0.4 nM

**Q.** How did the IC50 [1] turn out when `N#Cc1ccc(N(Cc2ccc(O)c(C(F)(F)F)c2)n2cnnc2)cc1` was run?
**A.** 0.88 nM

**Q.** What does the source list for `NS(=O)(=O)Oc1ccc2c3c(c(=O)oc2c1)CCCCC3` [IROSUSTAT]?
**A.** inhibition in vivo at 10 mg/kg [4]: 100%; inhibition in vivo at 10 mg/kg [7]: 97%

**Q.** How did the IC50 [1] turn out when `N#Cc1ccc(N(Cc2cc(Cl)c(O)c(Cl)c2)n2cnnc2)cc1` was run?
**A.** 7.6 nM

**Q.** How did the IC50 [1] turn out when `COc1cc(CN(c2ccc(C#N)cc2)n2cnnc2)ccc1O` was run?
**A.** 2.8 nM

**Q.** For `N#Cc1ccc(N(Cc2c(F)c(F)c(O)c(F)c2F)n2cnnc2)cc1`, which IC50 [1] is on record?
**A.** 159 nM

**Q.** `N#Cc1ccc(N(Cc2ccc(OS(N)(=O)=O)c(C#N)c2)n2cnnc2)cc1` was tested. Which IC50 [1] did it give?
**A.** 27 nM

**Q.** What about the IC50 [2] of the same compound?
**A.** > 10000 nM
